Assay results: PubChem BioAssay
Records with an inconclusive call do not appear.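 Rule for the calls, unless noted: active = growth inhibition above 25% in both replicates, a cutoff set 3 SD above the mean; inconclusive = above 25% in only one replicate; inactive = the rest.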

Legend:
[1] = OD615 S. cerevisiae growth inhibition, permissive medium, pilot counter-assay, permissive growth control for S. cerevisiae lifespan shortening project (AID 705); details: OD615, 24 h, at 10 µM, hits give high values
Procedure, shortened: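 assay system = Saccharomyces cerevisiae strain carrying genetically modified DeaD replicative-lifespan system | medium = SC raffinose/galactose permissive medium | dosing = 10 µM single dose, 0.25% DMSO | schedule = 24 h compound exposure at 30 °C after 4 h pre-growth | measured by = OD at 615 nm | read-out basis = growth inhibition from lowered OD615 after 24 h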

[2] = Restrictive medium S. cerevisiae growth inhibition, OD615, pilot screen of yeast lifespan reduction project, restrictive growth control (AID 706;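 active = growth inhibition above a set limit, 3 SD over mean compound inhibition, in both replicates, cut at about 43% in these data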;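 note: modified DeaD lifespan yeast strain shifted to restrictive glucose medium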); details: OD615, 48 h, at 10 µM, hits give high values
Procedure, shortened: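 Buffer or medium: CSMM-D glucose medium. Material: genetically modified Saccharomyces cerevisiae, DeaD replicative lifespan assay strain. Times: 48 h compound exposure at 30 °C. Measured by: optical density at 615 nm.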

[3] = viability gain of MRP-1-high H69AR cells under doxorubicin, pilot screen, MRP-1 activator project, CellTiter-Glo, duplicate (AID 807;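 active = viability increase at or above a cutoff of the median across tested compounds plus 3 SD, cut at about 8.5% in these data, passing the limit was not always enough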;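 note: compound pretreatment 18-22 h then 72 h combined with doxorubicin; 0% = doxorubicin alone and 100% = vehicle without doxorubicin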); details: H69AR viability with doxorubicin, CellTiter-Glo luminescence; at 10 µM; hits give high values
[4] = growth suppression of beta-catenin knockout HCT116, pilot screen, human colon tumor cells (AID 823;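 active = cell viability at or below a set limit in both duplicate runs, the limit being the all-compound median minus 4 SD, cut at about 23% in these data, passing the limit was not always enough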;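 note: 0% = wells killed by 20 µM Hyamine and 100% = untreated DMSO cell wells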); details: CellTiter-Glo, 60 h, at 10 µM, hits give low values
[5] = growth suppression of PTEN-deleted HCT116, pilot screen, cell-based, HCT116 clonal line, CellTiter-Glo (AID 824;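 active = viability at or below 27.92% in each of two runs, the all-compound median minus 4 SD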;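 note: 0% = 20 µM Hyamine control and 100% = vehicle cell control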); details: 60 h, at 10 µM, hits give low values
[6] = inhibitors of the yeast RAM network, pilot screen, dse1pr::URA3 reporter, 5-FOA selection (AID 869;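 active = inhibition over a set limit, the all-compound mean plus 3 SD, in both replicate runs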;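 note: 0% = DMSO wells with no growth and 100% = 10 µM 1-NA-PP1 with full growth; RAM network block rescues cells from 5-FOA so hits raise OD615 growth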); details: S. cerevisiae dse1pr::URA3 5-FOA growth, OD615, 2 d; at 10 µM; hits give high values; strain carries analog-sensitive mutant Cbk1 kinase
[7] = RAM signaling pathway blockade in yeast – S. cerevisiae, Pdr1DBD-CYC8 efflux-inhibited sensitized strain, primary screen (AID 1298;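 active = RAM network inhibition above 8.4% in each of two replicates, 3 SD over the compound average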;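 note: 0% = DMSO untreated cells without growth and 100% = 10 µM 1-NA-PP1 full growth; higher means more yeast growth rescued from 5-FOA killing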); details: S. cerevisiae cbk1-as DSE1-URA3 strain, 5-FOA growth OD615, 2 d; at 50 µM; hits give high values

COCCNC(=O)C1CCN(S(=O)(=O)c2ccccc2)CC1
inactive: growth inhibition [1] -2.1% | growth inhibition [2] -7.54% | viability increase [3] -1.38% | viability [4] 101% | viability [5] 93.7% | inhibition [6] -0.045% | RAM network inhibition [7] 2.93%

CCc1ccccc1N1CSC2=C(C#N)C(c3ccccc3F)CC(=O)N2C1 (stereo not drawn)
inactive: growth inhibition [1] -2.74% | growth inhibition [2] 35.3% | viability increase [3] -7.03% | viability [4] 78.8% | viability [5] 76.5% | inhibition [6] 0.905% | RAM network inhibition [7] 4.09%

Nc1ccc(Nc2ccccc2)c(Cl)c1
inactive: growth inhibition [1] -1.62% | growth inhibition [2] 19% | viability increase [3] -7.58% | viability [4] 94.7% | viability [5] 97.8% | inhibition [6] 2.79% | RAM network inhibition [7] 4.55%

CC1CCN(C(=O)c2ccc(NC(=O)C3CCCO3)cc2)CC1 (stereo not drawn)
inactive: growth inhibition [1] -31.4% | growth inhibition [2] -18.3% | viability increase [3] -0.41% | viability [4] 96.4% | viability [5] 94.3% | inhibition [6] 1.26% | RAM network inhibition [7] 3.59%

CCN1C(=O)c2ccc(-c3nc4ccccc4c(=O)o3)cc2C1=O
inactive: growth inhibition [1] -8.45% | growth inhibition [2] -0.43% | viability increase [3] -0.05% | viability [4] 99% | viability [5] 94.7% | inhibition [6] 1.71% | RAM network inhibition [7] 3.16%

CCN1CCCC(NC(=O)c2scc3c2CCCC3)C1 (stereo not drawn)
inactive: growth inhibition [1] -8.03% | growth inhibition [2] -5.2% | viability increase [3] -2.12% | viability [4] 96.5% | viability [5] 95.1% | inhibition [6] 0.625% | RAM network inhibition [7] -0.09%

COC(=O)c1ccc2[nH]c(C)cc(=O)c2c1
inactive: growth inhibition [1] -15.1% | growth inhibition [2] -24.1% | viability increase [3] -0.51% | viability [4] 99.8% | viability [5] 90.9% | inhibition [6] 1.61% | RAM network inhibition [7] 4.64%

COc1ccc(C(c2sc3nc(C)nn3c2O)N2CCC(O)CC2)cc1OC (stereo not drawn)
inactive: growth inhibition [1] 4.24% | growth inhibition [2] 0.32% | viability increase [3] -0.06% | viability [4] 106% | viability [5] 100% | inhibition [6] 1.38% | RAM network inhibition [7] 5.56%

COc1ccc(CCN2CC(C#N)=C3c4cc(OC)c(OC)cc4CCN3C2)cc1OC
inactive: growth inhibition [1] -2.16% | growth inhibition [2] 3.84% | viability increase [3] -4.7% | viability [4] 99.5% | viability [5] 95.4% | inhibition [6] -0.455% | RAM network inhibition [7] -0.37%

COc1ccc(CN2CCNC(=O)C2CC(=O)O)c(OC)c1 (stereo not drawn)
inactive: growth inhibition [1] -18.7% | growth inhibition [2] -24% | viability increase [3] -2.1% | viability [4] 105% | viability [5] 93.1% | inhibition [6] 2.47% | RAM network inhibition [7] 1.42%

CC(=O)Nc1nnc(-c2ccc3c(c2)CCCC3)o1
inactive: growth inhibition [1] -12.7% | growth inhibition [2] 3.68% | viability increase [3] -0.69% | viability [4] 95% | viability [5] 88.3% | inhibition [6] 1.36% | RAM network inhibition [7] 4.21%

Cc1noc(C)c1S(=O)(=O)N(CC(=O)NCc1ccc(Cl)cc1)c1ccc2c(c1)OCO2
inactive: growth inhibition [1] -13.6% | growth inhibition [2] -7.5% | viability increase [3] -3.36% | viability [4] 104% | viability [5] 97.9% | inhibition [6] 2.81% | RAM network inhibition [7] 1%

Cc1cc2ccccc2n1CCNC(=O)c1cccs1
inactive: growth inhibition [1] 0.02% | growth inhibition [2] 7.93% | viability increase [3] -2.29% | viability [4] 92.6% | viability [5] 91.4% | inhibition [6] 1.69% | RAM network inhibition [7] 3.36%

COc1ccccc1-c1c(C)nn2c(N3CCN(c4ccccc4OC)CC3)cc(C)nc12
inactive: growth inhibition [1] -0.095% | growth inhibition [2] 6.77% | viability increase [3] -1.57% | viability [4] 60.7% | viability [5] 63.2% | inhibition [6] 0.775% | RAM network inhibition [7] 1.3%
